The record followed here is ChEMBL document CHEMBL1151726, “Interactions of antiviral indolo[2,3-b]quinoxaline derivatives with DNA” (2008).

Assay [1] in a line: Ratio of binding constant K for 3 base pair binding site poly(dA-dT)2 DNA to binding constant K for calf thymus DNA.
A further assay has as its system Human betaherpesvirus 5. Description: Antiviral activity against human cytomegalovirus. Type of assay: functional.
Another assay concerns Nucleic Acid. Description: Binding affinity to poly(dA-dT)2 DNA assessed as drug-DNA intercalation at 5 to 10 uM by emission spectra analysis. Type of assay: nucleic-acid assay. The procedure, abridged:
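Emission spectra recorded with and without poly(dA-dT)2 at 100 µM bases. Ligand at 10 µM (monomeric) or 5 µM (dimeric), room temperature, 10 mM phosphate pH 7.5, total Na+ 100 mM.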

Assay [2] has as its system DNA. Briefly: Binding affinity to calf thymus DNA assessed as drug-DNA intercalation at 5 to 10 uM by absorption spectra analysis. Type of assay: nucleic-acid assay. To be noted: Bos taurus. The procedure, abridged: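 Ligands at 10 µM (monomeric) or 5 µM (dimeric) mixed 1:1 by volume with ct-DNA, 160 µM bases, in 10 mM phosphate pH 7.5, total Na+ 100 mM. Absorption spectra recorded at room temperature, several scans averaged.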

Assay [3] is described as follows: Ratio of binding constant K for 2 base pair binding site poly(dA-dT)2 DNA to binding constant K for calf thymus DNA.
Assay [4] has as its system DNA. Briefly: Binding affinity to calf thymus DNA assessed as drug-DNA intercalation at 5 to 10 uM by linear dichroism analysis. Type of assay: nucleic-acid assay. The following applies: Bos taurus. In a few lines:
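Flow linear dichroism with calf thymus DNA at 160 µM bases, ligand 10 µM (monomeric) or 5 µM (dimeric), 10 mM phosphate pH 7.5, Na+ 100 mM, room temperature. Spectra taken over 200–650 nm and baseline-corrected by subtracting the non-oriented sample spectrum.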

Assay [5] can be described thus: Ratio of binding constant K for poly(dA-dT)2 DNA to binding constant K for calf thymus DNA.
Assay [6] can be described thus: Ratio of binding constant K for 4 base pair binding site poly(dA-dT)2 DNA to binding constant K for calf thymus DNA.

SMILES strings stand for the structures. “And” between values parts separate entries of the source, which are not always exact repeats. Equal values may be shown once. The source made the active and inactive calls. The calls are words filed in the database; no cut-off is given here.

`C[N+](C)(CCC[N+](C)(C)CCn1c2ccccc2c2nc3ccccc3nc21)CCn1c2ccccc2c2nc3ccccc3nc21.[Br-].[Br-]`: the Ratio in assay [1] amounted to 1.9. Further, the “inhibition (INH)” value in the assay on Human betaherpesvirus 5 amounted to 100%. For the same compound, the outcome with Nucleic Acid and in the assay with DNA [2] was Active.
As for `Nc1nc2c(ncn2COC(CO)CO)c(=O)[nH]1` [GANCICLOVIR], the “inhibition (INH)” value in the assay on Human betaherpesvirus 5 was determined as 30%.
Same read-out and setting: as for `Cc1cc2nc3c4ccccc4n(CCN(C)C)c3nc2cc1C.I`, the figure is 100%.
`Cc1cc2nc3c4ccccc4n(CCN(C)C)c3nc2cc1C` [listing 1 of 2 here]: in assay [3], the Ratio is 1.8 and 2.4. Moreover, the result in the assay on DNA [4] was inactive. Besides, the result in the assay on Nucleic Acid and in the assay on DNA [2] was Active.
For `Cc1cc2nc3c4cc(N)ccc4n(CCN(C)C)c3nc2cc1C.Cl`, the Ratio in assay [5] is 1.7. For the same compound, the “inhibition (INH)” value with Human betaherpesvirus 5 is reported as 100%. The result in the assay with Nucleic Acid and in the assay on DNA [2] was Active.
With `C[N+](C)(CCCCCC[N+](C)(C)CCn1c2ccccc2c2nc3ccccc3nc21)CCn1c2ccccc2c2nc3ccccc3nc21.[Br-].[Br-]`, the Ratio in assay [6] came to 3. For the same compound, the “inhibition (INH)” value with Human betaherpesvirus 5 turned out to be 100%. Moreover, the outcome with Nucleic Acid and with DNA [2] was Active.
Regarding `Cc1cc2nc3c4ccccc4n(CCN(C)C)c3nc2cc1C.Cl`, in the assay with Human betaherpesvirus 5, the “inhibition (INH)” value turned out to be 100%.
`Cc1cc2nc3c4ccccc4n(CCN(C)C)c3nc2cc1C` [listing 2 of 2 here]: the “inhibition (INH)” value in the assay on Human betaherpesvirus 5 is recorded as 20%.
